The results in this text go back to ChEMBL document CHEMBL1141202, “Novel CCR1 antagonists with oral activity in the mouse collagen induced arthritis” (Bioorg Med Chem Lett, 2005).

Usually bioavailability stands for dose-corrected exposure relative to a reference, in per cent. High values mean much systemic uptake, low ones little systemic uptake. One may read the Cmax as the peak of the concentration-time curve. One may read the half-life as how long it takes for the measured level to halve. As usually defined, the AUC is concentration integrated over time. Read a high AUC as more exposure. As a reminder, the IC50 is the point on the concentration scale where inhibition reaches its midpoint.

Molecules are shown by their SMILES.

Data set [1] is described as follows: Oral bioavailability in rat. It counts as ADME, organism-based. Particulars: in vivo.
The species entered for the next data set is Rattus norvegicus. In words: Maximum concentration in rat. It counts as ADME, organism-based. Conditions: in vivo.
Data set [2] can be described thus: Half life in rat. It counts as ADME, organism-based. Conditions: in vivo.
A short description of data set [3]: AUC in rat. Conditions: plasma. It counts as ADME, organism-based.
Data set [4] addresses T1, C-C chemokine receptor type 1 (Homo sapiens, UniProt P32246).
T1 sequence (P32246 whole entry): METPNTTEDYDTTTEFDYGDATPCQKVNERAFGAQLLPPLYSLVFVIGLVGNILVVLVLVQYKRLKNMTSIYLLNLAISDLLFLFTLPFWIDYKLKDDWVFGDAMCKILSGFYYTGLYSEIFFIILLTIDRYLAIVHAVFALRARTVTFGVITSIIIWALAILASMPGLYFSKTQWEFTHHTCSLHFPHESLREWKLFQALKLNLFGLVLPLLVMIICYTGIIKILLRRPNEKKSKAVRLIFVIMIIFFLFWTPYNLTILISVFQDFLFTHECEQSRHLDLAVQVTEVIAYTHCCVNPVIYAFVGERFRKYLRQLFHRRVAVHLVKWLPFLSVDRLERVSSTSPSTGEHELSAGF
In words: Antagonistic activity at human CCR1 in CHO-K1 cells. It counts as functional, cell-based. The method in brief: (§1)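 CHO-K1 cells stably transfected with human, mouse or rat CCR1; membranes used in a scintillation proximity assay with radiolabelled MIP-1α as ligand.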

Data set [5] deals with Beta-1 adrenergic receptor (Homo sapiens, UniProt P08588). Nature of the data set: Inhibition of human adrenergic beta-1 receptor.
The target of the next data set is D(2) dopamine receptor (Homo sapiens, UniProt P14416). In words: Inhibition of human dopamine receptor D2.
For a further data set, the target named is D(4) dopamine receptor (Homo sapiens, UniProt P21917). Nature of the data set: Inhibition of human dopamine receptor D4.4.
The target in data set [6] is Alpha-2C adrenergic receptor (Homo sapiens, UniProt P18825). In words: Inhibition of human adrenergic alpha-2C receptor.
The target in the next data set is D(1A) dopamine receptor (Homo sapiens, UniProt P21728). In words: Inhibition of human dopamine receptor D1.
The target of data set [7] is Muscarinic acetylcholine receptor M4 (Homo sapiens, UniProt P08173). In words: Inhibition of human muscarinic receptor M4.
For data set [8], the target named is Alpha-2A adrenergic receptor (Homo sapiens, UniProt P08913). Nature of the data set: Inhibition of human adrenergic alpha-2A receptor.
The target of data set [9] is Serotonin 3 (5-HT3) receptor. In words: Inhibition of human 5HT3 receptor. It counts as protein-complex assay.
Data set [10] addresses 5-hydroxytryptamine receptor 1B (Homo sapiens, UniProt P28222). Nature of the data set: Inhibition of human 5HT1B receptor.
The target in data set [11] is Beta-2 adrenergic receptor (Homo sapiens, UniProt P07550). Nature of the data set: Inhibition of human adrenergic beta-2 receptor.
The target of data set [12] is 5-hydroxytryptamine receptor 1A (Homo sapiens, UniProt P08908). In words: Inhibition of human 5HT1A receptor.
Data set [13] has as its target C-C chemokine receptor type 2 (Homo sapiens, UniProt P41597). In words: Inhibition of human CCR2b.
Data set [14] deals with 5-hydroxytryptamine receptor 7 (Homo sapiens, UniProt P34969). Nature of the data set: Inhibition of human 5HT7 receptor.
In a further data set the target is Mu-type opioid receptor (Homo sapiens, UniProt P35372). In words: Inhibition of human mu opioid receptor.
For data set [15], the target named is 5-hydroxytryptamine receptor 6 (Homo sapiens, UniProt P50406). In words: Inhibition of human 5HT6 receptor.
The target of data set [16] is Muscarinic acetylcholine receptor M3 (Homo sapiens, UniProt P20309). Nature of the data set: Inhibition of human muscarinic receptor M3.
Data set [17] deals with Alpha-2B adrenergic receptor (Homo sapiens, UniProt P18089). In words: Inhibition of human adrenergic alpha-2B receptor.
The target in data set [18] is Muscarinic acetylcholine receptor M2 (Homo sapiens, UniProt P08172). In words: Inhibition of human muscarinic receptor M2.
For data set [19], the target named is Muscarinic acetylcholine receptor M5 (Homo sapiens, UniProt P08912). In words: Inhibition of human muscarinic receptor M5.
Data set [20] concerns the target 5-hydroxytryptamine receptor 2A (Homo sapiens, UniProt P28223). In words: Inhibition of human 5HT2A receptor.
Data set [21] concerns the target 5-hydroxytryptamine receptor 2B (Homo sapiens, UniProt P41595). Nature of the data set: Inhibition of human 5HT2B receptor.
Data set [22] addresses C-C chemokine receptor type 5 (Mus musculus, UniProt P51682). Nature of the data set: Inhibition of mouse CCR5.
Data set [23] concerns the target Adrenergic receptor alpha-1 (Homo sapiens, UniProt P35348+P25100+P35368). Nature of the data set: Inhibition of human adrenergic alpha-1 receptor. It counts as protein assay.
The next data set concerns the target D(3) dopamine receptor (Homo sapiens, UniProt P35462). Nature of the data set: Inhibition of human dopamine receptor D3.
Data set [24] deals with Delta-type opioid receptor (Homo sapiens, UniProt P41143). Nature of the data set: Inhibition of human delta opioid receptor.
For data set [25], the target named is Kappa-type opioid receptor (Homo sapiens, UniProt P41145). In words: Inhibition of human kappa opioid receptor.
For data set [26], the target named is Muscarinic acetylcholine receptor M1 (Homo sapiens, UniProt P11229). In words: Inhibition of human muscarinic receptor M1.
Data set [27] addresses C-C chemokine receptor type 3 (Homo sapiens, UniProt P51677). In words: Inhibition of human CCR3.
For data set [28], the target named is 5-hydroxytryptamine receptor 2C (Homo sapiens, UniProt P28335). Nature of the data set: Inhibition of human 5HT2C receptor.
Data set [29] addresses C-C chemokine receptor type 6 (Homo sapiens, UniProt P51684). In words: Inhibition of human CCR6.
Data set [30] has as its target T1, C-C chemokine receptor type 1. In words: Antagonistic activity at human CCR1 by inhibition of MIP-1alpha induced calcium mobilization in THP1 cells. It counts as functional, cell-based, THP-1. The method, boiled down: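 THP-1 cells with native CCR1 expression; preincubated with antagonist 30 min at RT, then stimulated with 3 nM MIP-1α; calcium response read as fluo-4 fluorescence.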

For data set [31], the target named is T2, C-C chemokine receptor type 1 (Mus musculus, UniProt P51675).
T2 sequence (P51675 whole entry): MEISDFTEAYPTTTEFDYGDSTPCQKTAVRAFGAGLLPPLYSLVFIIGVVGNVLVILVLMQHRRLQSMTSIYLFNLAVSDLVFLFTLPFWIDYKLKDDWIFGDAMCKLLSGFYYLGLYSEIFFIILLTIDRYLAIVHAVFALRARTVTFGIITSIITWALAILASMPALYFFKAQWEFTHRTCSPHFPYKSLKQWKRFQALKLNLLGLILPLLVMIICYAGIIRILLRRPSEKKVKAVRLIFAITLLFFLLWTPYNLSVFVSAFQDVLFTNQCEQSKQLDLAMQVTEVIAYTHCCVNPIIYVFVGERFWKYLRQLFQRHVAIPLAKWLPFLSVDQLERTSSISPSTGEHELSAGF
In words: Antagonistic activity at mouse CCR1 in CHO-K1 cells. It counts as functional, cell-based. The method in brief:
as §1

5-hydroxytryptamine receptor 2A, sequence (P28223 whole entry): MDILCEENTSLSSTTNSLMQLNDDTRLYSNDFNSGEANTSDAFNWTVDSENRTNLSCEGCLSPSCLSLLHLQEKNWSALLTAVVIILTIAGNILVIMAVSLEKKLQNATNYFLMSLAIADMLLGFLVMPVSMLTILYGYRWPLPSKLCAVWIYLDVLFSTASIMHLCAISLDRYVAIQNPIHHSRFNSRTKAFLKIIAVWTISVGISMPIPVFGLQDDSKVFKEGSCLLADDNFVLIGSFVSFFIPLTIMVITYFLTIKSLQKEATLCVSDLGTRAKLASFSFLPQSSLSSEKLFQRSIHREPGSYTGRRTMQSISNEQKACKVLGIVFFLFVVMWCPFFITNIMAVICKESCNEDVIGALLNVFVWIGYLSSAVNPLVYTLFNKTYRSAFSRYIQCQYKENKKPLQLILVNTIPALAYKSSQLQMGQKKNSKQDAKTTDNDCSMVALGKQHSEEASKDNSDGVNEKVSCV
C-C chemokine receptor type 2, sequence (P41597 whole entry): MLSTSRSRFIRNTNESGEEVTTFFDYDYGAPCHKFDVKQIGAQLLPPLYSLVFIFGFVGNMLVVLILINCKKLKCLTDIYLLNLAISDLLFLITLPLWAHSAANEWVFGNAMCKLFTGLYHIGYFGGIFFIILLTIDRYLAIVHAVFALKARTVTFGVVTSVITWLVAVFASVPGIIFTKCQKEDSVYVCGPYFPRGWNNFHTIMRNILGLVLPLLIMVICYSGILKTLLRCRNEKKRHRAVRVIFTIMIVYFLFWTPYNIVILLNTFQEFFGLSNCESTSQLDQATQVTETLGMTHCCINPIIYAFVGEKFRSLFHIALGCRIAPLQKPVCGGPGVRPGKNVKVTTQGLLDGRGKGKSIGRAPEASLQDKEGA
Mu-type opioid receptor, sequence (P35372 whole entry): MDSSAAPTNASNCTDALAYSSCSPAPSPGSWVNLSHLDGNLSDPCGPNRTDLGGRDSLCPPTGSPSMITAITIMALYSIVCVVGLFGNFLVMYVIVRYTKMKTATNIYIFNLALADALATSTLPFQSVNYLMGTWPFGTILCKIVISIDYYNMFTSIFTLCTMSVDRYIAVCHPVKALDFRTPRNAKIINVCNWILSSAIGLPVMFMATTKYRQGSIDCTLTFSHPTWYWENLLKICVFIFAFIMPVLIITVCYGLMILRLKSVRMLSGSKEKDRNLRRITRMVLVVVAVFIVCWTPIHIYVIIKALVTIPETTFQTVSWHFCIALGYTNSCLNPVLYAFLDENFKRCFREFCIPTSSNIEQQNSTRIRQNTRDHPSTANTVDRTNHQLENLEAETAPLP
5-hydroxytryptamine receptor 6, sequence (P50406 whole entry): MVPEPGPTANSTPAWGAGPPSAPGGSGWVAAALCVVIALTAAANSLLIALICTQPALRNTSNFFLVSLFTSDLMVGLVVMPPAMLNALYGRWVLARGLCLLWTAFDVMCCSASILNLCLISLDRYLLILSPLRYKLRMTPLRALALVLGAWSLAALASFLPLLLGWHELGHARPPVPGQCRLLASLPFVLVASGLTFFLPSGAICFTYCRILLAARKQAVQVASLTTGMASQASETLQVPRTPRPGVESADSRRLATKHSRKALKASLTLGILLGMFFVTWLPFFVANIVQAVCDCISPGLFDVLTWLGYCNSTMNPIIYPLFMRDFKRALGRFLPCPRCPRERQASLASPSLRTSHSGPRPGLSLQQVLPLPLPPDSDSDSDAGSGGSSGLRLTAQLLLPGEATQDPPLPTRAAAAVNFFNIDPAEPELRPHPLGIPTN
D(1A) dopamine receptor, sequence (P21728 whole entry): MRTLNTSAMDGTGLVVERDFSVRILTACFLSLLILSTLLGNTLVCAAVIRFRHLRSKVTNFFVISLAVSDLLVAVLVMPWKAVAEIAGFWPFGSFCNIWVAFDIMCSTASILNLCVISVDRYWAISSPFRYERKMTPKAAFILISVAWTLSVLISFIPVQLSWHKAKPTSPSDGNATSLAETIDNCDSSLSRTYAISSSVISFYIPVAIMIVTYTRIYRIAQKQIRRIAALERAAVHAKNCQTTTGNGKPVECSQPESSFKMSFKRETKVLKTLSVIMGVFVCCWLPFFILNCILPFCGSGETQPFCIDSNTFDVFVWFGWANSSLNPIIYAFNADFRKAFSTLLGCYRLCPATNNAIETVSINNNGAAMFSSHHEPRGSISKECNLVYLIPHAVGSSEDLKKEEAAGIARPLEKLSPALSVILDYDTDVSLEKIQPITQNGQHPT
Muscarinic acetylcholine receptor M1, sequence (P11229 whole entry): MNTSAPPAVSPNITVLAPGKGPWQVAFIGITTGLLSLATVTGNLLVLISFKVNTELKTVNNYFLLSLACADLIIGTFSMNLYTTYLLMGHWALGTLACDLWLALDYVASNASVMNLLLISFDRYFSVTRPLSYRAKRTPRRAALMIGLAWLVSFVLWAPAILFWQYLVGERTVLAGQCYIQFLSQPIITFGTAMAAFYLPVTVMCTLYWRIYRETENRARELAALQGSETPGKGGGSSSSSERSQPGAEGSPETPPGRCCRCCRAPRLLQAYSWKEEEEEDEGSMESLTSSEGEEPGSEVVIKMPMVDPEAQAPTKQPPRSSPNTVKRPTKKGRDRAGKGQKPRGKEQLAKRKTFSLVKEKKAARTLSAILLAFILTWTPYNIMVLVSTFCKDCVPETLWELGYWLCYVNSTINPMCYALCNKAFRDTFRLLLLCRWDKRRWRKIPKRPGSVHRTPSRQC
Beta-1 adrenergic receptor, sequence (P08588 whole entry): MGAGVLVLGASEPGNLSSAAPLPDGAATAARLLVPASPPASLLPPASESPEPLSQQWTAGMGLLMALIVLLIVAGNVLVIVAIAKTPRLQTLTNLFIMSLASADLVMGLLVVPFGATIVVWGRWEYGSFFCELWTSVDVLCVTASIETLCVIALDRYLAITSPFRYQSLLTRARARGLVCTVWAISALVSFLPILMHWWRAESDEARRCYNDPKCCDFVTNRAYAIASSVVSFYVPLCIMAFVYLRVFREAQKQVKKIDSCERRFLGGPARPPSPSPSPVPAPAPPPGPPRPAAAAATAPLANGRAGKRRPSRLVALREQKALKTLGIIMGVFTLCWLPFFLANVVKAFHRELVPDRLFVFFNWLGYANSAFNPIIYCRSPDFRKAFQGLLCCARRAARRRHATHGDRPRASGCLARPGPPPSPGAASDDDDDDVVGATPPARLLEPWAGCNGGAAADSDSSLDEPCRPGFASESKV
C-C chemokine receptor type 5, sequence (P51682 whole entry): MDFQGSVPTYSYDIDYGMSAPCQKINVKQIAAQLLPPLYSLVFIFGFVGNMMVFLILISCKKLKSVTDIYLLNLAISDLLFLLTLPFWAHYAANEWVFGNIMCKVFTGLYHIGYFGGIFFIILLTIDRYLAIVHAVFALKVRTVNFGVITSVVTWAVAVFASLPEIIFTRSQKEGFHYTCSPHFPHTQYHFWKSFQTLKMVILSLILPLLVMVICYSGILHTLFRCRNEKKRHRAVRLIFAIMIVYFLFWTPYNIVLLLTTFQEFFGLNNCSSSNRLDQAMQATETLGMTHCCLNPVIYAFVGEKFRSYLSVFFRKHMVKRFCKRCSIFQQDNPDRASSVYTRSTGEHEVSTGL
D(4) dopamine receptor, sequence (P21917 whole entry): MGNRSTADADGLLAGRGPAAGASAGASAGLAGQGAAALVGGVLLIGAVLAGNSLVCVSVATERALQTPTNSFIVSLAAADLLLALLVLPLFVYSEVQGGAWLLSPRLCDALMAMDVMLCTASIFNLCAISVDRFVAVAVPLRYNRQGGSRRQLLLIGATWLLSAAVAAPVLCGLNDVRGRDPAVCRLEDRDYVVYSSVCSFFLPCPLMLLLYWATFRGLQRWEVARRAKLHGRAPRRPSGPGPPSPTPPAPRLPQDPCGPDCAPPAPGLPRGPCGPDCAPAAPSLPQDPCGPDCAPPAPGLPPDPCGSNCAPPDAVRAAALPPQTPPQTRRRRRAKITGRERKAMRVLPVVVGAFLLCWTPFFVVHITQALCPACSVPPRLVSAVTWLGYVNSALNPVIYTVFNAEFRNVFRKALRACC
Alpha-2C adrenergic receptor, sequence (P18825 whole entry): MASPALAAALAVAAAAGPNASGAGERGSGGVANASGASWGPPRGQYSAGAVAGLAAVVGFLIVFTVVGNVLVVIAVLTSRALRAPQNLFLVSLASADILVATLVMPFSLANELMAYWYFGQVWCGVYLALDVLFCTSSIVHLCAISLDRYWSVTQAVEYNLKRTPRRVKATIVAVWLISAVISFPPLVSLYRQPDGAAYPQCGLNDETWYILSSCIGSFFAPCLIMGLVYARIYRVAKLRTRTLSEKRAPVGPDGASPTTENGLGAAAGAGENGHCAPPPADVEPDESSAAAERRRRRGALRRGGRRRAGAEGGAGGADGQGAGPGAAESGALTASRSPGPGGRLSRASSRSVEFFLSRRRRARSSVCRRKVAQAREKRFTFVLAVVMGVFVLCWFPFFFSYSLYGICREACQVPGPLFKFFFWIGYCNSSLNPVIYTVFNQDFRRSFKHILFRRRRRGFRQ
Alpha-2A adrenergic receptor, sequence (P08913 whole entry): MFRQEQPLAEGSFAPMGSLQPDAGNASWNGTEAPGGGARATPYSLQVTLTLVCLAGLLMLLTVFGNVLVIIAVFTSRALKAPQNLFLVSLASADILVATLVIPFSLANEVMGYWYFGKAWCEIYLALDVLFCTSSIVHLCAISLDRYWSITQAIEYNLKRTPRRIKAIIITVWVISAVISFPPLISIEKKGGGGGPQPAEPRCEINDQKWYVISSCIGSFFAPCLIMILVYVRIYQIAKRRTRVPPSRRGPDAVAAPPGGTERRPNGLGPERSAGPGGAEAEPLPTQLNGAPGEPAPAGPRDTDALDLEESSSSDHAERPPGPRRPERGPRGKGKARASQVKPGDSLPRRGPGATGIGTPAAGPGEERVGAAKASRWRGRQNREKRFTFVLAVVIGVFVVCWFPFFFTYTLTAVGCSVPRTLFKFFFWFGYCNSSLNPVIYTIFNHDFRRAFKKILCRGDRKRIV

In [1], `C[C@@H]1CN(Cc2ccc(F)cc2)CCN1C(=O)/C=C/c1ccc(Cl)cc1NC(N)=O` registered a bioavailability of 90%. The same molecule showed a Cmax in the data set filed under Rattus norvegicus of 934 nM. In [2], this molecule gave a half-life of 11 h. In data set [3], this molecule displayed an AUC of 487 ng·h/mL.

As for `CC(=O)Nc1cc(Cl)ccc1/C=C/C(=O)N1C[C@H]2C[C@@H]1CN2Cc1ccc(F)cc1`, the IC50 in data set [4] came to 1.7 µM.

For `CC(=O)Nc1cc(Cl)ccc1/C=C/C(=O)N1CCN(Cc2ccc(F)cc2)C[C@H]1C`, the IC50 (in data set [5]; at D(2) dopamine receptor; on D(4) dopamine receptor; in [6]; against D(1A) dopamine receptor; in data set [7]) was greater than 1 µM throughout. Further, the IC50 in data set [8] is greater than 1 µM; in data set [9], greater than 1 µM; in data set [10] it was greater than 1 µM; in data set [11] it was greater than 1 µM; in [12] it was greater than 1 µM; in data set [13], greater than 10 µM. The IC50 (in data set [14]; on Mu-type opioid receptor; in [15]; in data set [16]; in data set [17]; in [18]) was greater than 1 µM in each case. Moreover, the IC50 in data set [19] is greater than 1 µM; in [20] it was greater than 1 µM; in data set [21] it was greater than 1 µM; in data set [22] it was greater than 10 µM; in [23], greater than 1 µM; against D(3) dopamine receptor it was greater than 1 µM. For the same molecule, the IC50 was greater than 1 µM in data set [24]; greater than 1 µM in data set [25]; greater than 1 µM in [26]; greater than 10 µM in data set [27]; greater than 1 µM in data set [28]; greater than 100 µM in data set [29]. This molecule showed a bioavailability in data set [1] of 95%. The molecule also came in with a Cmax in the data set filed under Rattus norvegicus of 850 nM. Further, the half-life in data set [2] is 16.5 h. For the same molecule, the AUC in data set [3] was 784 ng·h/mL.

Take `CC(=O)Nc1cc2ncccc2cc1/C=C/C(=O)N1CCN(Cc2ccc(F)cc2)C[C@H]1C`: the IC50 worked out at 0.03 µM in data set [4], 0.02 µM in data set [30] and 1 µM in [31].

Molecule `CN(C)CC(=O)Nc1cc(Cl)ccc1/C=C/C(=O)N1C2CCC1CN(Cc1ccc(F)cc1)C2` displayed a bioavailability in [1] of 77%. The IC50 in data set [4] amounted to 0.03 µM; in [30], 0.009 µM; in data set [31] it was 0.04 µM. The molecule also showed a Cmax in the data set filed under Rattus norvegicus of 407 nM. This molecule also showed a half-life in [2] of 2.92 h. Moreover, in data set [3], the AUC is 1070 ng·h/mL.

In data set [1], `COc1cc(/C=C/C(=O)N2CCN(Cc3ccc(F)cc3)C[C@H]2C)c(NC(C)=O)cc1Cl` had a bioavailability of 100%. Moreover, in the data set listed under Rattus norvegicus, the Cmax is 396 nM. For the same molecule, in [2], the half-life is 4.1 h. In data set [3], this molecule displayed an AUC of 750 ng·h/mL.

With `CC(=O)Nc1cc2ncccc2cc1/C=C/C(=O)N1C2CCC1CN(Cc1ccc(F)cc1)C2`, the values for the IC50 in data set [4] and in data set [31] were 0.15 µM and 0.05 µM, respectively.

For the molecule `CC(=O)Nc1cc(Cl)ccc1/C=C/C(=O)N1CCCN(Cc2ccc(F)cc2)C[C@H]1C`, in data set [4], the 50% inhibitory concentration (IC50) was determined as 1.6 µM.

With `CC(=O)Nc1cc2ccccc2cc1/C=C/C(=O)N1CCN(Cc2ccc(F)cc2)C[C@H]1C`, the IC50 was 0.08 µM in [4], 0.013 µM in [30] and 0.5 µM in [31].

Turning to `CC(=O)Nc1cc(Cl)ccc1/C=C/C(=O)N1CC2CCC(C1)N2Cc1ccc(F)cc1`, 0.3 µM corresponded to half-maximal inhibition in data set [4] (IC50).

The molecule `COc1cc(/C=C/C(=O)N2C3CCC2CN(Cc2ccc(F)cc2)C3)c(NC(C)=O)cc1Cl` displayed a bioavailability in [1] of 83%. Besides, the IC50 was 0.007 µM in data set [4] and 0.004 µM in [31]. This molecule showed a Cmax in the data set listed under Rattus norvegicus of 80 nM. Also, the half-life in data set [2] is 5.1 h. Further, in data set [3], the AUC came out at 158 ng·h/mL.

In data set [4], `CC(=O)Nc1cc(Cl)ccc1/C=C/C(=O)N1C2CCC1CN(Cc1ccc(F)cc1)C2` displayed a concentration for half-maximal inhibition (IC50) of 0.2 µM.

The molecule `COc1cc2c(cc1Cl)NC(=O)NC2CC(=O)N1CCN(Cc2ccc(F)cc2)C[C@H]1C` (stereo partly drawn) yielded an IC50 in data set [4] of 0.8 µM.

In data set [4], `CC(=O)Nc1cc(Cl)ccc1CCC(=O)N1CCN(Cc2ccc(F)cc2)C[C@H]1C` gave an IC50 of 0.36 µM.

In [1], `C[C@@H]1CN(Cc2ccc(F)cc2)CCN1C(=O)COc1ccc(Cl)cc1NC(N)=O.Cl` [BX 471] came in with a bioavailability of 100%. The same molecule had a Cmax in the data set listed under Rattus norvegicus of 400 nM. In data set [2], this molecule had a half-life of 1.9 h. This molecule also returned an area under the curve (AUC) in data set [3] of 139 ng·h/mL.
